Assay results as given in ChEMBL document CHEMBL1148512, “Fluorophor-labeled spermidine derivatives as fluorescent markers in optical tumor imaging” (Bioorg Med Chem Lett, 2006).
The source made the active and inactive calls. No cut-off for these calls is given here.

Assays:
B16 [1] = assay: Cytotoxicity against mouse B16 cells assessed as inhibition of colony formation at 25 uM after 4 hrs; format: functional, cell-based
Method in brief: (§1)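 Colony forming assay in MH3924A and B16 cells. Cells were exposed to dye for 4 h (1–250 µM tested across dyes) and colonies were scored 8 days later. Colony formation is expressed as percent of untreated controls.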

B16 [2] = assay: Cellular uptake in mouse B16 cells; format: ADME, cell-based
Method in brief: (§2)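 Cultured tumour cells grown on coverslips, incubated with 50 µM dye conjugate for 1, 4 and 24 h, then imaged by confocal laser scanning microscopy. Parallel incubations were run with benzyl viologen, a polyamine uptake inhibitor. B16 cells were also co-cultured with 3T3YMT-MP non-tumour cells, which express yellow fluorescent protein in mitochondria. Unlabelled cells served as reference.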

MH3924A [3] = assay: Cellular uptake in rat MH3924A cells; format: ADME, cell-based; method in brief: as §2
MH3924A [4] = assay: Cytotoxicity against rat MH3924A cells assessed as inhibition of colony formation at 25 uM after 4 hrs; format: functional, cell-based; method in brief: as §1
B16 [5] = assay: Increase in fluorescence in mouse B16 cells after 24 hrs relative to control; format: functional, cell-based
Method in brief: (§3)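 Quantitative uptake assay: tumour cells incubated with dye for 24 h. Cell-associated fluorescence is expressed as percent increase over unlabelled tumour cells.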

Mus musculus [6] = species: Mus musculus; assay: Distribution in bladder of MH3924A hepatoma bearing nude Balc C nu/nu mouse by fluorescence imaging; format: ADME, organism-based, Urinary bladder; conditions: in vivo
Method in brief: (§4)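 Male Balb/c nu/nu nude mice (about 20 g) carrying subcutaneous MH3924A rat hepatoma (3–8 mm diameter). Dye given as an iv bolus via lateral tail vein, 500 lmol/kg; PBS-injected controls. Under ip ketamine/xylazine (1 mL/kg), open surgery with chest or abdominal incision. Cooled CCD imaging at 10 min, 1 h and 4 h, 60 s exposure, about 5 cm distance. Photon counts summed per equal-size region of interest (11.6 mm2) over 1 min.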

MH3924A [7] = assay: Increase in fluorescence in rat MH3924A cells after 24 hrs relative to control; format: functional, cell-based; method in brief: as §3
Mus musculus [8] = species: Mus musculus; assay: Distribution in lung of MH3924A hepatoma bearing nude Balc C nu/nu mouse by fluorescence imaging; format: ADME, organism-based; conditions: in vivo; method in brief: as §4
Mus musculus [9] = species: Mus musculus; assay: Distribution in muscle of MH3924A hepatoma bearing nude Balc C nu/nu mouse by fluorescence imaging; format: ADME, organism-based, Muscle tissue; conditions: in vivo; method in brief: as §4
MH3924A [10] = assay: Cellular uptake in rat MH3924A cells xenografted in nude Balc C nu/nu mouse by fluorescence imaging; format: ADME, cell-based; conditions: in vivo; method in brief: as §4

Compound | Activity (B16 [1]) | Drug uptake (B16 [2]) | Drug uptake (MH3924A [3]) | Activity (MH3924A [4]) | Drug uptake (B16 [5]) [%] | Drug uptake (Mus musculus [6]) | Drug uptake (MH3924A [7]) [%] | Drug uptake (Mus musculus [8]) | Drug uptake (Mus musculus [9]) | Drug uptake (MH3924A [10])
Cc1cc2cc3cc(C)c(NC(=O)CC(N)C(=O)NCCCCNCCCN)cc3nc2cc1N (stereo not drawn) [ASPARTYL(ACRIDINE YELLOW G)SPERMIDINE] | Active | Active | Active | Active | – | – | – | – | – | –
NCCCNCCCCNC(=O)C[C@H](NC(=O)c1ccc(-c2c3ccc(=O)cc-3oc3cc(O)ccc23)c(C(=O)O)c1)C(=O)NCC(=O)NCC(N)=O | – | Not Active | Not Active | – | – | – | – | – | – | –
CNc1ccccc1C(=O)NCCCCNCCCN | – | – | Active | – | 19 | Active | 16 | Not Active | Not Active | Active
